{"data": "Experimental data pooled from the literature", "target": "Phosphatidylinositol 3-kinase catalytic subunit type 3 (PIK3C3, Homo sapiens, UniProt Q8NEB9)", "note": "Compare with care: the assays were run in different laboratories."}
{"SMILES": "O=C(NCCCN1CCOCC1)c1ccc(Nc2ncc(Cl)c(-c3ccc(Cl)s3)n2)cc1", "test": "binding, competition with immobilised ligand", "conditions": "1 µM", "remaining binding [%]": 33}
{"SMILES": "C[C@H]1CCN(c2nccc(-c3cnn4ncccc34)n2)C1", "test": "binding", "conditions": "1 µM", "remaining binding [%]": 86}
{"SMILES": "Cc1cnc(Nc2ccc(C(=O)N3CCC(N4CCCC4)CC3)cc2)nc1-c1cc2ccccc2s1", "test": "binding, competition with immobilised ligand", "conditions": "1 µM", "remaining binding [%]": 14}
{"SMILES": "Nc1ncc2c(n1)-c1c([nH]c3ccc(C#CC4CC4)cc13)CCCC2", "test": "binding, competition with immobilised ligand", "conditions": "1 µM", "remaining binding [%]": 93}
{"SMILES": "c1cnn2ncc(-c3ccnc(N4CCC45COC5)n3)c2c1", "test": "binding", "conditions": "1 µM", "remaining binding [%]": 48}
{"SMILES": "CN(C)CC#Cc1ccc(OCCCc2sc(N3CCc4cccc(C(=O)Nc5nc6ccccc6s5)c4C3)nc2C(=O)O)c(F)c1", "test": "cell-free assay, competition with immobilised ligand", "conditions": "1 µM", "remaining binding [%]": 100}
{"SMILES": "FC(F)(F)Oc1cccc(-c2cnc3ccc(-c4ccncc4)nn23)c1", "test": "cell-free assay, competition with immobilised ligand", "conditions": "5 µM", "remaining binding [%]": 34}
{"SMILES": "O=C(c1ccc(Nc2ncc(Cl)c(-c3cc4ccccc4s3)n2)cc1)N1CCC(N2CCCC2)CC1", "test": "binding, competition with immobilised ligand", "conditions": "1 µM", "remaining binding [%]": 53}
{"SMILES": "O=C(O)[C@@H]1[C@@H](Cn2nnc3ccccc3c2=O)CC[C@H]1C(=O)c1ccc(OCCC2CCOCC2)cc1", "test": "cell-free assay, competition with immobilised ligand", "conditions": "1 µM", "remaining binding [%]": 96}
{"SMILES": "COc1cnc(Nc2cccc(S(N)(=O)=O)c2)nc1N1CCN(c2ccccc2)C(=O)C1", "test": "binding, competition with immobilised ligand", "conditions": "1 µM", "remaining binding [%]": 64}
{"SMILES": "Cc1cnn2ncc(-c3ccnc(N(C)C)n3)c2c1", "test": "binding", "conditions": "1 µM", "remaining binding [%]": 87}
{"SMILES": "Nc1c(C(=O)NCc2ccc(C(=O)NCCCC3CCCCC3)cc2)cnn1-c1ccccc1", "test": "cell-free assay, competition with immobilised ligand", "conditions": "0.1 µM", "remaining binding [%]": 99}
{"SMILES": "COc1ccnn2ncc(-c3ccnc(N(C)C)n3)c12", "test": "binding", "conditions": "1 µM", "remaining binding [%]": 96}
{"SMILES": "COc1cnc(Nc2cccc(S(N)(=O)=O)c2)nc1N1CCN(c2ccccc2)CC1", "test": "binding, competition with immobilised ligand", "conditions": "1 µM", "remaining binding [%]": 76}
{"SMILES": "O=C(NCC1CCOCC1)c1n[nH]cc1NC(=O)c1c(F)cccc1F", "test": "binding, competition with immobilised ligand", "conditions": "1 µM", "remaining binding [%]": 97}
{"SMILES": "O=C(O)c1cc(-c2ccc(C3CCNCC3)cc2)c2ccc(-c3ccc(C(F)(F)F)cc3)cc2c1", "test": "cell-free assay, competition with immobilised ligand", "conditions": "1 µM", "remaining binding [%]": 100}
{"SMILES": "COc1ncc2cc3ccccc3nc2c1C#N", "test": "cell-free assay, competition with immobilised ligand", "conditions": "5 µM", "remaining binding [%]": 92}
{"SMILES": "c1ccc(N2CCN(Cc3nc4ccccc4[nH]3)CC2)nc1", "test": "cell-free assay, competition with immobilised ligand", "conditions": "1 µM", "remaining binding [%]": 100}
{"SMILES": "N[C@@H]1CCN(c2nccc(-c3cnn4ncccc34)n2)C1", "test": "binding", "conditions": "1 µM", "remaining binding [%]": 83}
{"SMILES": "Cc1cc(-n2nc(Cc3cc(F)cc(C(F)(F)F)c3)nc2C)ccc1C(N)=O", "test": "cell-free assay, competition with immobilised ligand", "conditions": "1 µM", "remaining binding [%]": 100}
{"SMILES": "CN(c1nccc(-c2cnn3ncccc23)n1)C1CC1", "test": "binding", "conditions": "1 µM", "remaining binding [%]": 100}
